Tests used:
[1] = molecular target: Bifunctional dihydrofolate reductase-thymidylate synthase (Leishmania major, UniProt P07382); test: Inhibition of dihydrofolate reductase (DHFR) from Leishmania major; conditions: read-out: Log 1/Ki (converted)
Leishmania major = test: Growth inhibition against Leishmania major promastigotes in culture; type: functional, organism-based; conditions: read-out: Log 1/EC50 (converted)
Outline: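 Seeded at 5 × 10⁶ cells/mL with four to six inhibitor concentrations spanning the I50. Coulter-counted daily for 5 days or until out of log phase. EC50 = concentration halving growth rate versus drug-free medium, from log dose vs percent growth plot.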

Chain of Bifunctional dihydrofolate reductase-thymidylate synthase (P07382 whole entry): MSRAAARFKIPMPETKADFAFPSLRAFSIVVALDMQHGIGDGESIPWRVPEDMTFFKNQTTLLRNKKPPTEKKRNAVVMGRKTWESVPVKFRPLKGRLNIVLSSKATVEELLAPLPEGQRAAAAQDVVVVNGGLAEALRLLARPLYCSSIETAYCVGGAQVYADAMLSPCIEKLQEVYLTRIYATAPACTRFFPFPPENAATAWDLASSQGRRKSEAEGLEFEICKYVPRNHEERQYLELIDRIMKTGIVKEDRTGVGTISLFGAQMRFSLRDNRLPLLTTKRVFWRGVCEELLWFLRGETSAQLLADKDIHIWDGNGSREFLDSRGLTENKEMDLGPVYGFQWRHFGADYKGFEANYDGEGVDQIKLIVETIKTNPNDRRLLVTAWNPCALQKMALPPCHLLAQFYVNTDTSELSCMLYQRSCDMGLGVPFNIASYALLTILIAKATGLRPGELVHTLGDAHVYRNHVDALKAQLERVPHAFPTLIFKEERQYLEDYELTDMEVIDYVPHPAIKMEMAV

Structure (SMILES) | Ki [1] | EC50 (Leishmania major)
CCCCCCCCCOc1cccc(N2C(N)=NC(N)=NC2(C)C)c1 | 302 nM | –
CC1(C)N=C(N)N=C(N)N1c1cccc(C[Se]c2ccccc2)c1 | 275 nM | –
CC(C)c1cccc(OCc2cccc(N3C(N)=NC(N)=NC3(C)C)c2)c1 | 174 nM | 57500 nM
CC1(C)N=C(N)N=C(N)N1c1cccc(CNc2cc(C(N)=O)cc(C(N)=O)c2)c1 | 513 nM | 501000 nM
CC1(C)N=C(N)N=C(N)N1c1cccc(CNc2ccc(Cl)cc2)c1 | 661 nM | 263000 nM
CC1(C)N=C(N)N=C(N)N1c1cccc(COc2cccc(-c3ccccc3)c2)c1 | 17 nM | 22900 nM
CC1(C)N=C(N)N=C(N)N1c1cccc(COc2cccc3ccccc23)c1 | 39.8 nM | 51300 nM
Cc1cccc(OCc2cccc(N3C(N)=NC(N)=NC3(C)C)c2)c1 | 427 nM | 219000 nM
CC1(C)N=C(N)N=C(N)N1c1cccc(COc2cccc(NC(N)=O)c2)c1 | 91.2 nM | –
CCCCCCCCCc1cccc(N2C(N)=NC(N)=NC2(C)C)c1 | 20.9 nM | 8510 nM
CC1(C)N=C(N)N=C(N)N1c1cccc(OCCOc2cccc(C(F)(F)F)c2)c1 | 251 nM | 126000 nM
CC(=O)Nc1cccc(OCc2cccc(N3C(N)=NC(N)=NC3(C)C)c2)c1 | 75.9 nM | –
CC1(C)N=C(N)N=C(N)N1c1cccc([N+](=O)[O-])c1 | 10000 nM | –
CCc1cccc(N2C(N)=NC(N)=NC2(C)C)c1 | 1950 nM | –
CC1(C)N=C(N)N=C(N)N1c1cccc(C(N)=O)c1 | 117000 nM | –
CCCCCc1ccc(OCc2cccc(N3C(N)=NC(N)=NC3(C)C)c2)cc1 | 339 nM | –
CC1(C)N=C(N)N=C(N)N1c1cccc(SCc2ccccc2)c1 | 224 nM | –
CC1(C)N=C(N)N=C(N)N1c1cccc(CSc2ccccc2)c1 | 407 nM | –
CCCCCCOc1cccc(N2C(N)=NC(N)=NC2(C)C)c1 | 3980 nM | –
CC1(C)N=C(N)N=C(N)N1c1cccc(C(O)c2ccccc2)c1 (stereo not drawn) | 42700 nM | –
CC1(C)N=C(N)N=C(N)N1c1cccc(SCc2ccc(Cl)cc2)c1 | 110 nM | 60300 nM
CCCCCCCCCCCCc1cccc(N2C(N)=NC(N)=NC2(C)C)c1 | 72.4 nM | 7940 nM
CC1(C)N=C(N)N=C(N)N1c1cccc(CNc2ccc(S(N)(=O)=O)cc2)c1 | 759 nM | –

Structure (SMILES) | Ki [1] | EC50 (Leishmania major)
COc1cccc(N2C(N)=NC(N)=NC2(C)C)c1 | 22900 nM | –
CC1(C)N=C(N)N=C(N)N1c1cccc(S(N)(=O)=O)c1 | 363000 nM | –
CC(C)(C)c1cccc(N2C(N)=NC(N)=NC2(C)C)c1 | 5750 nM | –
CCOC(=O)c1cccc(N2C(N)=NC(N)=NC2(C)C)c1 | 112000 nM | –
CC1(C)N=C(N)N=C(N)N1c1cccc(C#N)c1 | 6030 nM | –
CC1(C)N=C(N)N=C(N)N1c1cccc(O)c1 | 53700 nM | –
CCCCCCCCCCCOc1cccc(N2C(N)=NC(N)=NC2(C)C)c1 | 977 nM | –
CC1(C)N=C(N)N=C(N)N1c1cccc(OCC23CC4CC(CC(C4)C2)C3)c1 | 3090 nM | –
CC1(C)N=C(N)N=C(N)N1c1cccc(COc2cc(Cl)c(Cl)cc2Cl)c1 | 69.2 nM | 25100 nM
CCOc1cccc(N2C(N)=NC(N)=NC2(C)C)c1 | 38000 nM | –
CCc1cccc(OCc2cccc(N3C(N)=NC(N)=NC3(C)C)c2)c1 | 126 nM | –
CC1(C)N=C(N)N=C(N)N1c1cccc(COc2cccc(C#N)c2)c1 | 178 nM | –
CCCCCCCCCCCCCCOc1cccc(N2C(N)=NC(N)=NC2(C)C)c1 | 5890 nM | –
CC1(C)N=C(N)N=C(N)N1c1cccc(COc2cccc(Cl)c2)c1 | 224 nM | –
COc1cccc(OCc2cccc(N3C(N)=NC(N)=NC3(C)C)c2)c1 | 151 nM | 309000 nM
CC1(C)N=C(N)N=C(N)N1c1cccc(COc2cccc(CO)c2)c1 | 646 nM | –
CC1(C)N=C(N)N=C(N)N1c1cccc(OCCCCOc2cccc(C(F)(F)F)c2)c1 | 75.9 nM | –
CC1(C)N=C(N)N=C(N)N1c1ccccc1 | 12600 nM | –
CC(=O)c1cccc(N2C(N)=NC(N)=NC2(C)C)c1 | 39800 nM | –
CC1(C)N=C(N)N=C(N)N1c1cccc(C(F)(F)F)c1 | 2190 nM | –
CC1(C)N=C(N)N=C(N)N1c1cccc(Cl)c1 | 1200 nM | –
CC1(C)N=C(N)N=C(N)N1c1cccc(OCc2ccccc2)c1 | 1910 nM | –
CN(Cc1cnc2nc(N)nc(N)c2n1)c1ccc(C(=O)N[C@@H](CCC(=O)O)C(=O)O)cc1 [METHOTREXATE] | – | 1000 nM

— ChEMBL document CHEMBL1123784, “Quantitative structure-activity relationship of triazine-antifolate inhibition of Leishmania dihydrofolate reductase and cell growth” (J Med Chem, 1987)
